{"source": "ChEMBL document CHEMBL1157867", "about": "“Synthesis of substituted acridinyl pyrazoline derivatives and their evaluation for anti-inflammatory activity” (Eur J Med Chem, 2010)", "key": {"Rattus norvegicus [1]": {"system": "Rattus norvegicus", "assay": "Antiinflammatory activity in Charles Foster albino rat assessed as carrageenan-induced paw edema at 50 mg/kg, po administered 1 hr before carrageenan challenge measured after 3 hrs relative to control", "type": "functional", "how_it_was_run": "(§1)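 Charles-Foster albino rats of either sex, pregnant females excluded, 70–95 days old, 120–175 g, food and water ad libitum. Groups of six. Compounds in propylene glycol given orally 1 h before 0.05 mL of 1% carrageenan in 0.9% saline, injected under the plantar aponeurosis of the right hind paw. Paw volume read by plethysmometer before and 3 h after injection. Inhibition (%) = (1 − Vt/Vc) × 100.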"}, "Mus musculus [2]": {"system": "Mus musculus", "assay": "Analgesic activity in albino mouse assessed as decrease in acetic acid-induced writhing at 50 mg/kg, ip administered 30 mins before acetic acid challenge measured after 1 hr relative to control", "type": "functional", "design": "scale not given: the % may be the effect or the level left", "conditions": "route intraperitoneal", "how_it_was_run": "(§2)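 Mice of 15–25 g; compounds dissolved in propylene glycol. Acetic acid 0.5%, 0.25 mL/mouse, injected intraperitoneally 30 min after dosing. Mean number of writhes per group counted, and percent decrease versus control calculated after 60 min.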"}, "[3]": {"assay": "Toxicity in ip dosed albino mouse", "type": "organism-based", "conditions": "in vivo, read-out: ALD50", "how_it_was_run": "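Acute lethal dose (ALD50) determined in albino mice of 15–25 g, given food pellets and water ad libitum. Compounds were dissolved in propylene glycol. The procedure followed a previously published method.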"}, "Rattus norvegicus [4]": {"system": "Rattus norvegicus", "assay": "Antiinflammatory activity in Charles Foster albino rat assessed as carrageenan-induced paw edema at 25 mg/kg, po administered 1 hr before carrageenan challenge measured after 3 hrs relative to control", "type": "functional", "how_it_was_run": "as §1"}, "Mus musculus [5]": {"system": "Mus musculus", "assay": "Analgesic activity in albino mouse assessed as decrease in acetic acid-induced writhing at 100 mg/kg, ip administered 30 mins before acetic acid challenge measured after 1 hr relative to control", "type": "functional", "design": "scale not given: the % may be the effect or the level left", "conditions": "route intraperitoneal", "how_it_was_run": "as §2"}, "Mus musculus [6]": {"system": "Mus musculus", "assay": "Analgesic activity in albino mouse assessed as decrease in acetic acid-induced writhing at 25 mg/kg, ip administered 30 mins before acetic acid challenge measured after 1 hr relative to control", "type": "functional", "design": "scale not given: the % may be the effect or the level left", "conditions": "route intraperitoneal", "how_it_was_run": "as §2"}, "Rattus norvegicus [7]": {"system": "Rattus norvegicus", "assay": "Antiinflammatory activity in Charles Foster albino rat assessed as carrageenan-induced paw edema at 100 mg/kg, po administered 1 hr before carrageenan challenge measured after 3 hrs relative to control", "type": "functional", "how_it_was_run": "as §1"}}, "data": [{"compound": "COc1ccc2nc3ccccc3c(N3N=C(CBr)CC3=O)c2c1", "values": [{"measurement": "Activity", "setting": "Rattus norvegicus [1]", "result": 13.5, "unit": "%"}, {"measurement": "Activity", "setting": "Mus musculus [2]", "result": 15.9, "unit": "%"}, {"measurement": "LD50", "setting": "[3]", "result": "> 1000", "unit": "mg/kg"}]}, {"compound": "O=C1CC(CBr)=NN1c1c2ccccc2nc2ccc(Br)cc12", "values": [{"measurement": "Activity", "setting": "Rattus norvegicus [1]", "result": 17.1, "unit": "%"}, {"measurement": "Activity", "setting": "Mus musculus [2]", "result": 13.6, "unit": "%"}, {"measurement": "LD50", "setting": "[3]", "result": "> 1000", "unit": "mg/kg"}]}, {"compound": "COc1cc(Cl)c2nc3ccccc3c(N3N=C(CBr)CC3=O)c2c1", "values": [{"measurement": "Activity", "setting": "Rattus norvegicus [1]", "result": 18.6, "unit": "%"}, {"measurement": "Activity", "setting": "Mus musculus [2]", "result": 16.3, "unit": "%"}, {"measurement": "LD50", "setting": "[3]", "result": "> 1000", "unit": "mg/kg"}]}, {"compound": "COc1cc(Cl)c2nc3ccccc3c(N3N=C(C)CC3=O)c2c1", "values": [{"measurement": "Activity", "setting": "Rattus norvegicus [1]", "result": 14.4, "unit": "%"}, {"measurement": "Activity", "setting": "Mus musculus [2]", "result": 13.4, "unit": "%"}, {"measurement": "LD50", "setting": "[3]", "result": "> 1000", "unit": "mg/kg"}]}, {"compound": "CC1=NN(c2c3ccccc3nc3c(Cl)cc(Cl)cc23)C(=O)C1", "values": [{"measurement": "Activity", "setting": "Rattus norvegicus [1]", "result": 17.6, "unit": "%"}, {"measurement": "Activity", "setting": "Mus musculus [2]", "result": 14.7, "unit": "%"}, {"measurement": "LD50", "setting": "[3]", "result": "> 1000", "unit": "mg/kg"}]}, {"compound": "O=C1CC(CBr)=NN1c1c2ccccc2nc2ccccc12", "values": [{"measurement": "Activity", "setting": "Rattus norvegicus [1]", "result": 12.8, "unit": "%"}, {"measurement": "Activity", "setting": "Mus musculus [2]", "result": 13.2, "unit": "%"}, {"measurement": "LD50", "setting": "[3]", "result": "> 1000", "unit": "mg/kg"}]}, {"compound": "CC1=NN(c2c3ccccc3nc3ccccc23)C(=O)C1", "values": [{"measurement": "Activity", "setting": "Rattus norvegicus [1]", "result": 10.8, "unit": "%"}, {"measurement": "Activity", "setting": "Mus musculus [2]", "result": 8.6, "unit": "%"}, {"measurement": "LD50", "setting": "[3]", "result": "> 1000", "unit": "mg/kg"}]}, {"compound": "CC1=NN(c2c3ccccc3nc3ccc(Cl)cc23)C(=O)C1", "values": [{"measurement": "Activity", "setting": "Rattus norvegicus [1]", "result": 13.5, "unit": "%"}, {"measurement": "Activity", "setting": "Mus musculus [2]", "result": 12.6, "unit": "%"}, {"measurement": "LD50", "setting": "[3]", "result": "> 1000", "unit": "mg/kg"}]}, {"compound": "COc1ccc2nc3ccccc3c(N3N=C(C)CC3=O)c2c1", "values": [{"measurement": "Activity", "setting": "Rattus norvegicus [1]", "result": 11.5, "unit": "%"}, {"measurement": "Activity", "setting": "Mus musculus [2]", "result": 10.8, "unit": "%"}, {"measurement": "LD50", "setting": "[3]", "result": "> 1000", "unit": "mg/kg"}]}, {"compound": "O=C1CC(CSc2nnc(-c3ccncc3)o2)=NN1c1c2ccccc2nc2c(Cl)cc(Cl)cc12", "values": [{"measurement": "Activity", "setting": "Rattus norvegicus [1]", "result": 40.8, "unit": "%"}, {"measurement": "Activity", "setting": "Rattus norvegicus [4]", "result": 32.1, "unit": "%"}, {"measurement": "Activity", "setting": "Mus musculus [2]", "result": 33.5, "unit": "%"}, {"measurement": "Activity", "setting": "Mus musculus [5]", "result": 42.4, "unit": "%"}, {"measurement": "Activity", "setting": "Mus musculus [6]", "result": 30.6, "unit": "%"}, {"measurement": "LD50", "setting": "[3]", "result": "> 1000", "unit": "mg/kg"}]}, {"compound": "COc1ccc2nc3ccccc3c(N3N=C(CSc4nnc(-c5ccncc5)o4)CC3=O)c2c1", "values": [{"measurement": "Activity", "setting": "Rattus norvegicus [1]", "result": 31.2, "unit": "%"}, {"measurement": "Activity", "setting": "Mus musculus [2]", "result": 29.7, "unit": "%"}, {"measurement": "LD50", "setting": "[3]", "result": "> 1000", "unit": "mg/kg"}]}, {"compound": "O=C1CC(CSc2nnc(-c3ccncc3)o2)=NN1c1c2ccccc2nc2ccc(Br)cc12", "values": [{"measurement": "Activity", "setting": "Rattus norvegicus [1]", "result": 31.5, "unit": "%"}, {"measurement": "Activity", "setting": "Mus musculus [2]", "result": 28.8, "unit": "%"}, {"measurement": "LD50", "setting": "[3]", "result": "> 1000", "unit": "mg/kg"}]}, {"compound": "O=C1CC(CBr)=NN1c1c2ccccc2nc2c(Cl)cc(Cl)cc12", "values": [{"measurement": "Activity", "setting": "Rattus norvegicus [1]", "result": 20.7, "unit": "%"}, {"measurement": "Activity", "setting": "Mus musculus [2]", "result": 18.6, "unit": "%"}, {"measurement": "LD50", "setting": "[3]", "result": "> 1000", "unit": "mg/kg"}]}, {"compound": "O=C1CC(CSc2nnc(-c3ccncc3)o2)=NN1c1c2ccccc2nc2ccccc12", "values": [{"measurement": "Activity", "setting": "Rattus norvegicus [1]", "result": 24.1, "unit": "%"}, {"measurement": "Activity", "setting": "Mus musculus [2]", "result": 25.9, "unit": "%"}, {"measurement": "LD50", "setting": "[3]", "result": "> 1000", "unit": "mg/kg"}]}, {"compound": "O=C1CC(CSc2nnc(-c3ccncc3)o2)=NN1c1c2ccccc2nc2ccc(Cl)cc12", "values": [{"measurement": "Activity", "setting": "Rattus norvegicus [1]", "result": 27.2, "unit": "%"}, {"measurement": "Activity", "setting": "Mus musculus [2]", "result": 30.6, "unit": "%"}, {"measurement": "LD50", "setting": "[3]", "result": "> 1000", "unit": "mg/kg"}]}, {"compound": "O=C1CC(CBr)=NN1c1c2ccccc2nc2ccc(Cl)cc12", "values": [{"measurement": "Activity", "setting": "Rattus norvegicus [1]", "result": 15.9, "unit": "%"}, {"measurement": "Activity", "setting": "Mus musculus [2]", "result": 16.4, "unit": "%"}, {"measurement": "LD50", "setting": "[3]", "result": "> 1000", "unit": "mg/kg"}]}, {"compound": "CC1=NN(c2c3ccccc3nc3ccc(Br)cc23)C(=O)C1", "values": [{"measurement": "Activity", "setting": "Rattus norvegicus [1]", "result": 12.6, "unit": "%"}, {"measurement": "Activity", "setting": "Mus musculus [2]", "result": 12.9, "unit": "%"}, {"measurement": "LD50", "setting": "[3]", "result": "> 1000", "unit": "mg/kg"}]}, {"compound": "CC(=O)Oc1ccccc1C(=O)O", "note": "[ASPIRIN]", "values": [{"measurement": "Activity", "setting": "Rattus norvegicus [7]", "result": 60.8, "unit": "%"}, {"measurement": "Activity", "setting": "Rattus norvegicus [4]", "result": 30.25, "unit": "%"}, {"measurement": "Activity", "setting": "Mus musculus [5]", "result": 59.3, "unit": "%"}, {"measurement": "Activity", "setting": "Mus musculus [6]", "result": 30.2, "unit": "%"}]}, {"compound": "CCCCC1C(=O)N(c2ccccc2)N(c2ccccc2)C1=O", "note": "[PHENYLBUTAZONE]", "values": [{"measurement": "Activity", "setting": "Rattus norvegicus [7]", "result": 63.4, "unit": "%"}, {"measurement": "Activity", "setting": "Rattus norvegicus [4]", "result": 31.4, "unit": "%"}, {"measurement": "Activity", "setting": "Mus musculus [5]", "result": 42.6, "unit": "%"}, {"measurement": "Activity", "setting": "Mus musculus [6]", "result": 31, "unit": "%"}]}]}
